Source: PubChem
PfM18AAP inh-1 = PfM18AAP inhibitors, malaria aminopeptidase, primary screen, biochemical, QFRET, recombinant enzyme; H-Glu-NHMec fluorogenic cleavage; inhibition, % at 7.35 µM; 290,000 compounds, 1.2% hits;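 active = inhibition above the campaign mean inhibition over all tested compounds plus 3 SD, cut at about 28% in these data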;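 note: 0% = plate median of test compound wells and 100% = 2 mM ZnCl2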
L929 necroptosis = inhibitors of zVAD-triggered necroptosis, primary screen, L929 cells. L929 zVAD necroptosis rescue, ATP luminescence, 24 h; with zVAD 60 µM. viability rescue, % at 10 µM. 220,000 compounds, 0.38% hits;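 active = activation, scaled between plate controls, above about 75%, limit read from the data; inactive = activation under that limit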;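 note: 0% = zVAD with DMSO and 100% = DMSO alone without zVAD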
p97 ATPase inh = inhibitors of human p97 ATPase, primary screen, biochemical. recombinant p97 ATPase, Kinase-Glo ATP luminescence, 3 h. AID 1481, 2009. 220,000 compounds, 0.42% hits. inhibition, % at 8 µM; in the data active = inhibition above about 15%;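 note: 0% = DMSO vehicle and 100% = wells lacking enzyme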
RBBP9 inh = human RBBP9 inhibitors, primary screen, biochemical, fluorescence polarization, FP-Rh probe, HTS. Serine hydrolase RBBP9 (Homo sapiens), O75884. recombinant RBBP9. inhibition, % at 7.94 µM. 220,000 compounds, 0.2% hits;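 active = inhibition above the campaign mean of all tested compounds plus 3 SD, cut at about 14% in these data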;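 note: plate controls were DMSO wells with RBBP9 for no effect and wells lacking RBBP9 protein for full effect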
Target sequence (O75884 whole entry, looked up): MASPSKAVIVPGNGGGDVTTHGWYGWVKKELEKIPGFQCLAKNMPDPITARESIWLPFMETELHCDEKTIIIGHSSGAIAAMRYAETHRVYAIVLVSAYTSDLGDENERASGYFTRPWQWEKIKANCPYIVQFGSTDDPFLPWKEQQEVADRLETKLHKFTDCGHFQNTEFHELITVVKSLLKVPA
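Measured by: FP readout at 525/598 nm; material: recombinant human RBBP9; also added: Serine-hydrolase probe FP-Rh, 375 nM pre-mixing; medium: Tris buffer pH 8.0, NaCl, Pluronic; replication: one well per compound; doses: one concentration, 7.94 µM nominal, 0.794% DMSO; timing: preincubation 30 min plus labeling 45 min at 25 °C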
TNF necrop inh = inhibitors of TNF-alpha triggered necroptosis, primary screen, cell-based, Jurkat FADD-/-, single concentration. Jurkat FADD-/- TNF necroptosis rescue, ATP luminescence, 24 h; 0 = TNF only, 100 = no-TNF cells. activation (protection from cell death), % at 10 µM. 220,000 compounds, 0.068% hits;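 active = activation, meaning protection from cell death, of at least 50% relative to plate controls; inactive = activation below 50%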;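 note: necroptosis triggered by 40 ng/mL TNF-alpha added together with compound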
Wee1 stabilizer = Wee1 degradation inhibitors, primary screen, cell-based, HeLa, Wee1K328M-luciferase, luminescence | Wee1-like protein kinase (Homo sapiens), P30291 | HeLa Luc-Wee1K328M stability; 100% = proteasome inhibitor MG132 effect | reporter increase, % at 5 µM | 220,000 compounds, 1.2% hits | AID 1321, 2008;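 active = activation above the mean of all tested compounds plus 3 SD, set per screening run, cut at about 8.8% in these data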;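 note: cells exposed to compound for 20 h before luminescence read; 0% = DMSO alone and 100% = MG132 at 30 µM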
PfM18AAP inh-2 = PfM18AAP inhibitors, malaria aminopeptidase, confirmation, biochemical, QFRET, recombinant enzyme, triplicate. shares compounds with PfM18AAP inh-1. H-Glu-NHMec fluorogenic cleavage. inhibition, % at 7.35 µM. 2,400 compounds, 28% hits. AID 2170, 2009;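 active = mean inhibition over replicate wells above the hit cutoff set for the earlier primary screen, cut at about 29% in these data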;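 note: 0% = median of test compound wells and 100% = 2 mM ZnCl2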
CTSL1 confirm = cathepsin L1 inhibitors, retest, confirmation, counter-screen for PFM18AAP inhibitor project, biochemical, QFRET, triplicate. shares compounds with PfM18AAP inh-1. purified cathepsin L1, Z-Leu-Arg-MCA fluorescence. inhibition, % at 5.96 µM. 2,400 tested, under 10 active;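 active = average inhibition across replicates above the hit cutoff set in the earlier primary screen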;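 note: 0% = median of test compound wells and 100% = Z-Phe-Ala-diazomethylketone 1 µM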
Target sequence (P07711 whole entry, looked up): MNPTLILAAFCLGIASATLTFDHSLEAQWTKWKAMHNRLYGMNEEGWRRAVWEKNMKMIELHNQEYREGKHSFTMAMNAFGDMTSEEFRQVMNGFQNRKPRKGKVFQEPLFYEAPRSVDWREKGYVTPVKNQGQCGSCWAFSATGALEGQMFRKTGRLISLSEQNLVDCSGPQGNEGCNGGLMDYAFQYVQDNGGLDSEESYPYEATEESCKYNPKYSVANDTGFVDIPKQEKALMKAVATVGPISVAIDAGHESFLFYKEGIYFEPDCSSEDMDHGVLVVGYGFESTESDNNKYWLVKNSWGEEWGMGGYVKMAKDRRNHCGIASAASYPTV
* hit, by the source's call; . = no result shown. Only some compounds are listed: those with a hit (about 2.7% of all), similar ones and a draw of the others.

SMILES	PfM18AAP inh-1	L929 necroptosis	p97 ATPase inh	RBBP9 inh	TNF necrop inh	Wee1 stabilizer	PfM18AAP inh-2	CTSL1 confirm
O=C(Nc1cc(Cl)ccc1Cl)Nn1cnnc1	87*	.	.	.	.	.	89*	5
Cc1ccc(-c2n[nH]c(=S)n2C)cc1	19	0	4	0	-1	-3	.	.
Cc1cc2nc3ccc(=[N+](C)C)cc-3sc2cc1N	36*	5	-20	8	-33	-2	-18	10
O=C(O)Cc1cn(-c2ccccc2)nc1-c1ccccc1	-3	2	2	-6	0	-1	.	.
Cc1cccc(-n2cc(-c3ccccc3)[nH]c2=S)c1	39*	.	.	.	.	.	13	4
Cc1nc2ccc(S(=O)(=O)NCC(=O)NC(C)c3ccccc3)cc2s1 (centres undefined)	33*	0	3	2	-1	4	-31	3
Oc1ccc(/C=N/Nc2nn3cnnc3c3ccccc23)cc1	33*	0	-15	6	-2	-2	-58	2
CCOC(=O)c1sc(NNC(=O)c2ccc(C)cc2)nc1C	37*	3	7	-12	2	-1	8	-1
CCCC1=Nc2cc(C(=O)N3CCC(C(=O)OCC)CC3)ccc2Sc2ccccc21	0	.	.	.	.	.	.	.
COc1cc2[nH]c3c(N4CCN(c5ccc(Cl)cc5)CC4)ncnc3c2cc1OC	1	2	1	-6	-4	0	.	.
CC1CC(C)CN(S(=O)(=O)N2CCC(C(=O)NCCc3ccccc3)CC2)C1 (centres undefined)	-4	.	.	.	.	.	.	.
O=C(NNc1ccc([N+](=O)[O-])cc1)C1CC1c1ccccc1 (centres undefined)	43*	.	5	-9	4	0	15	3
Cc1ccc(NC(=O)N[C@H](C(=O)O)C(C)C)c(C)c1	4	0	1	-11	1	0	.	.
O=C(CCN1C(=O)[C@@H]2Cc3ccccc3CN2C1=O)N[C@@H](C(=O)O)c1ccccc1	3	.	.	.	.	.	.	.
N#CC1=C(N)SC(N)=C(C#N)C1CCc1ccccc1	9	1	1	-7	0	-1	.	.
Fc1cccc(Cl)c1CSc1nnc(CN2CCOCC2)n1-c1ccccc1	-13	-1	3	-13	0	4	.	.
CCOc1ccc(C(=S)NC2CCCCC2)cc1OCC	37*	.	.	.	.	.	18	-3
COC(=O)/C=C1\SC(N2CCOCC2)=C(c2ccc(OC)cc2)C1=O	47*	0	6	-10	1	6	32*	-1
CC(=O)Nc1ccc(-n2cc(-c3ccccc3)[nH]c2=S)cc1	64*	0	6	-12	2	2	58*	2
O=C(N=Nc1c(O)[nH]c2ccccc12)c1cccc(S(=O)(=O)Nc2ccccc2Cl)c1	4	0	3	1	0	6	.	.
S=c1[nH]nc(Cn2cnc3ccccc32)n1-c1ccccc1	42*	2	2	-8	0	3	-9	0
NC(=S)Nc1cccc2cccnc12	32*	2	3	-11	0	3	1	2
COc1ccc2[nH]c(CN3CCC(CO)(CCOc4ccccc4)CC3)c(C)c2c1	1	3	3	-2	9	-5	.	.
O=C(COC(=O)c1ccccc1NC(=O)c1ccccc1)c1ccc([N+](=O)[O-])cc1	40*	0	3	3	-10	-2	-19	5
O=C(CN1CCN(C(=O)C2CCCO2)CC1)Nc1ccc(Cl)cc1 (centres undefined)	0	.	.	.	.	.	.	.
SMILES	PfM18AAP inh-1	L929 necroptosis	p97 ATPase inh	RBBP9 inh	TNF necrop inh	Wee1 stabilizer	PfM18AAP inh-2	CTSL1 confirm
COCCN(CCOC)C(=O)c1ccc(NS(=O)(=O)c2ccc3[nH]c(=O)[nH]c3c2)cc1	-6	.	.	.	.	.	.	.
CCN(CC)C(=O)COc1ccc2oc(-c3ccco3)cc(=O)c2c1	4	0	1	0	2	6	.	.
CC(=O)c1c(Cl)nc2ccc(Br)cc2c1-c1ccccc1	7	.	.	.	.	.	.	.
COc1cc(CN2CCN(CC#Cc3ccccc3)CC2CCO)cc(OC)c1 (centres undefined)	-7	.	.	.	.	.	.	.
C/C(=N\NC(=O)c1cc(O)ccc1O)c1cccc(NC(=O)c2ccc(Cl)cc2)c1	36*	.	.	.	.	.	-50	-7
CC(C)(C)c1cc[n+](-c2[nH]c(=O)sc2/C=N/NC([S-])=Nc2ccccc2)cc1	35*	1	2	-2	3	0	5	3
Cn1c(=O)c2c([nH]c(=S)n2CCCc2ccccc2)n(C)c1=O	44*	.	.	.	.	.	30*	-1
CCN(CC)CCC#CC(O)(c1ccccc1)C1CCCCC1 (centres undefined)	-2	-2	1	-8	3	4	.	.
COc1ccc(C(=O)CNc2cccc(F)c2)cc1	8	.	.	.	.	.	.	.
COc1ccc(N2C(=O)C(Cl)=C(N3CCOCC3)C2=O)cc1	33*	.	.	.	.	.	-5	25*
COc1cc(-c2cc(=O)c3c(O)c(OC)c(OC)c(OC)c3o2)cc(OC)c1OC	.	72	.	.	-10	.	.	.
CSC1=NS(=O)(=O)c2c(C)nn(C)c2S1	57*	1	4	3	-8	2	-14	-6
O=C(NCCCN1CCCC1=O)Nc1ccccc1F	-16	.	.	.	.	.	.	.
CCN1/C(=C/c2cc[n+](CCCS(=O)(=O)[O-])c3ccccc23)Sc2ccccc21	33*	-1	-3	-12	-1	3	-45	-2
O=C(NNc1nc2ccccc2s1)Nc1ccc(Cl)c(Cl)c1	60*	-1	4	2	1	0	49*	-4
CCN(CC)CC#CCC(OC)(c1ccccc1)c1ccccc1	-13	0	-8	-9	3	-4	.	.
CCSc1nc2ccccc2[nH]1	4	2	4	0	0	1	.	.
Cc1ccc(-c2nn[nH]n2)cc1	-13	1	1	-9	0	5	.	.
OCCC1CN(Cc2ccc3c(c2)CCO3)CCN1C1CCCC1 (centres undefined)	0	0	3	0	0	6	.	.
